The subject of experiment [1] is J774. Briefly: Antiinflammatory activity in mouse J774 cells assessed as inhibition of LPS-induced nitric oxide production measured as remaining nitric oxide levels at 10 uM by Griess assay. In kind it is functional. The procedure, abridged: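 Confluent J774 monolayers were treated with LPS plus compound at 10 μM in fresh medium, 24 h. NO was read as accumulated nitrite in the medium by Griess reaction. n = 4, mean ± SEM versus cells cultured with LPS only.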
(In general: Griess reagent forms a coloured azo dye with nitrite.)

Experiment [2] relates to J774. Description: Antiinflammatory activity against mouse J774 cells assessed as inhibition of LPS-induced MCP-1 production measured as remaining MCP-1 levels at 10 uM after 24 hrs by ELISA. In kind it is functional. The procedure, abridged:
(§1)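 J774 macrophages were grown 72 h to confluence, then exposed to LPS with compound at 10 μM in fresh medium for 24 h. IL-6 and MCP-1 in the culture medium were quantified by ELISA. n = 4, mean ± SEM relative to LPS-only cells.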
(In an ELISA, binding on a coated surface is turned into a signal by an enzyme label.)

Experiment [3] relates to J774. Description: Antiinflammatory activity in mouse J774 cells assessed as inhibition of LPS-induced iNOS expression measured as remaining protein levels at 10 uM after 24 hrs by Western blot analysis. In kind it is functional. The procedure, abridged:
(§2)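 Murine J774 macrophages were grown 72 h to confluence in DMEM with 10% heat-inactivated FBS at 37 °C, 5% CO2. Compound was added in fresh medium with LPS for 24 h. Cells were lysed, and 20 μg protein was immunoblotted for COX-2 or iNOS with actin as the loading control, detected by chemiluminescence. n = 4, mean ± SEM versus LPS alone.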
In general terms: In western blotting, separated proteins are transferred to a membrane and probed.

In experiment [4] the test system is J774. Description: Antiinflammatory activity against mouse J774 cells assessed as inhibition of LPS-induced IL-6 production measured as remaining IL-6 levels at 10 uM after 24 hrs by ELISA. In kind it is functional. The procedure, abridged: as §1
In experiment [5] the test system is J774. Briefly: Antiinflammatory activity against mouse J774 cells assessed as inhibition of LPS-induced COX-2 expression measured as remaining protein levels at 10 uM after 24 hrs by Western blot analysis. In kind it is functional. In a few lines:
as §2

In experiment [6] the test system is J774. Description: Inhibition of LPS-induced iNOS mRNA levels in mouse J774 cells after 6 hrs by qRT-PCR method. In kind it is functional, cell-based. The procedure, abridged: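 Activated J774 cells received compound at 10 μM alongside LPS. At 3, 6 or 24 h, total RNA was extracted and iNOS, IL-6 or MCP-1 mRNA was measured by TaqMan quantitative RT-PCR (40 cycles, 95 °C/60 °C) in duplicate. Levels came from a standard curve and were normalized to GAPDH. n = 4 versus LPS only.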

The test system of experiment [7] is J774. Description: Antiinflammatory activity against mouse J774 cells assessed as inhibition of LPS-induced iNOS expression after 24 hrs by Western blot analysis. In kind it is functional, cell-based. The conditions noted are these: J774, 24 h. The procedure, abridged: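 Murine J774 macrophages in DMEM with 10% heat-inactivated FBS, grown 72 h to confluence, then given LPS plus compound in fresh medium for 24 h. Cells washed in ice-cold PBS and lysed; 20 μg protein per lane on Western blot for iNOS, with β-actin as loading control and chemiluminescent detection. Values relative to LPS-only cells; mean ± SEM, n = 4.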

Active and inactive are the calls of the source. The rule behind the calls is not given here.

As for `C=C(C)[C@@H]1CC[C@]2(C=O)CC[C@]3(C)[C@H](CC[C@@H]4[C@@]5(C)Cc6cnoc6C(C)(C)[C@@H]5CC[C@]43C)[C@@H]12`, the “Remaining nitric oxide level (% of LPS-only control)” value with J774 [1] came out at 113.1%. Moreover, the Activity in the experiment with J774 [2] turned out to be 102.1%; in the experiment with J774 [3] it was 57.5%; with J774 [5], 49.6%. In addition, the “Remaining IL-6 level (% of LPS-only)” value with J774 [4] is listed as 91.4%.

Consider `C=C(C)[C@@H]1CC[C@]2(C(N)=O)CC[C@]3(C)[C@H](CC[C@@H]4[C@@]5(C)Cc6nccnc6C(C)(C)[C@@H]5CC[C@]43C)[C@@H]12`, for which, in the experiment with J774 [1], the “Remaining nitric oxide level (% of LPS-only control)” value was determined as 111.9%. Also, the Activity in the experiment with J774 [2] was found to be 79.4%; in the experiment with J774 [3], 34.9%; in the experiment with J774 [5] it was 89.9%. Moreover, in the experiment with J774 [4], the “Remaining IL-6 level (% of LPS-only)” value is 82.8%.

In the case of `C=C(C)[C@@H]1CC[C@]2(C(=O)O)CC[C@]3(C)[C@H](CC[C@@H]4[C@@]5(C)C[C@H](O)[C@H](O)C(C)(C)[C@@H]5CC[C@]43C)[C@@H]12`, in the experiment with J774 [1], the “Remaining nitric oxide level (% of LPS-only control)” value turned out to be 71.4%. The Activity with J774 [2] is listed as 68.3%; in the experiment on J774 [3] it was 63.6%; with J774 [5] it was 93.4%. Further, the “Remaining IL-6 level (% of LPS-only)” value in the experiment with J774 [4] was determined as 70.7%.

For the compound `C=C(C)[C@@H]1CC[C@]2(C(=O)O)CC[C@]3(C)[C@H](CC[C@@H]4[C@@]5(C)CCC(=O)C(C)(C)[C@@H]5CC[C@]43C)[C@@H]12` [BETUNOLIC ACID], the “Remaining nitric oxide level (% of LPS-only control)” value in the experiment with J774 [1] worked out at 45.3%. In addition, the results for the Activity in the experiment with J774 [2], in the experiment with J774 [3] and in the experiment on J774 [5] were 118%, 38.3% and 107.1%, respectively. Moreover, in the experiment with J774 [4], the “Remaining IL-6 level (% of LPS-only)” value amounted to 87.1%.

For `C=C(C)[C@@H]1CC[C@]2(C(=O)O)CC[C@]3(C)[C@H](CC[C@@H]4[C@@]5(C)Cc6c([nH]c7ccc(OC)cc67)C(C)(C)[C@@H]5CC[C@]43C)[C@@H]12`, in the experiment with J774 [1], the “Remaining nitric oxide level (% of LPS-only control)” value is on record as 97.5%. Moreover, the Activity is reported as 73.1% in the experiment on J774 [2], 95.1% with J774 [3] and 162.6% in the experiment with J774 [5]. Further, the “Remaining IL-6 level (% of LPS-only)” value with J774 [4] was determined as 123.5%.

As for `CC1(C)CC[C@]23CC[C@]4(C)[C@H](CC[C@@H]5[C@@]6(C)Cc7c([nH]c8ccccc78)C(C)(C)[C@@H]6CC[C@]54C)[C@H]2C1OC3`, the “Remaining nitric oxide level (% of LPS-only control)” value in the experiment with J774 [1] is recorded as 96.5%. The Activity with J774 [2] amounted to 96.2%; in the experiment with J774 [3] it was 94.5%; in the experiment with J774 [5], 94.8%. Moreover, the “Remaining IL-6 level (% of LPS-only)” value with J774 [4] is on record as 92.1%.

Consider `C=C(C)[C@@H]1CC[C@]2(C(=O)O)CC[C@]3(C)[C@H](CC[C@@H]4[C@@]5(C)CC6OC(C)(C)OC6C(C)(C)[C@@H]5CC[C@]43C)[C@@H]12` (stereo partly specified), for which the “Remaining nitric oxide level (% of LPS-only control)” value in the experiment on J774 [1] came out at 75.2%. Besides, the Activity in the experiment on J774 [2] is on record as 87%; in the experiment with J774 [3], 40.7%; with J774 [5], 117.4%. Also, in the experiment on J774 [4], the “Remaining IL-6 level (% of LPS-only)” value amounted to 131.7%.

For `C=C(C)[C@@H]1CC[C@]2(C(=O)O)CC[C@]3(C)[C@H](CC[C@@H]4[C@@]5(C)CC[C@H](O)C(C)(C)[C@@H]5CC[C@]43C)[C@@H]12` [BETULINIC ACID], the “Remaining nitric oxide level (% of LPS-only control)” value with J774 [1] is given as 69%. Also, the figures for the Activity with J774 [2], in the experiment on J774 [3] and with J774 [5] were 98.5%, 57.6% and 96%, respectively. Further, the “Remaining IL-6 level (% of LPS-only)” value in the experiment on J774 [4] was 66.1%.

On to `C=C(C)[C@@H]1CC[C@]2(C(N)=O)CC[C@]3(C)[C@H](CC[C@@H]4[C@@]5(C)Cc6cnoc6C(C)(C)[C@@H]5CC[C@]43C)[C@@H]12`, for which the “Remaining nitric oxide level (% of LPS-only control)” value in the experiment on J774 [1] is 66.5%. Also, the Activity with J774 [2] amounted to 57.6%; in the experiment on J774 [3], 8.3%; in the experiment on J774 [5] it was 105.5%. Further, in the experiment on J774 [6], the inhibition result is “inactive”. Also, the “Remaining IL-6 level (% of LPS-only)” value in the experiment with J774 [4] amounted to 90.9%. Moreover, the IC50 – broadly, the concentration needed to halve the response being measured – in the experiment on J774 [7] came out at 0.3 µM.

With `C=C(C)[C@@H]1CC[C@]2(C(=O)O)CC[C@]3(C)[C@H](CC[C@@H]4[C@@]5(C)Cc6nccnc6C(C)(C)[C@@H]5CC[C@]43C)[C@@H]12`, the inhibition result in the experiment with J774 [6] is “inactive”. Also, in the experiment on J774 [7], the half-maximal inhibitory concentration (IC50) came out at 0.3 µM.

As to `C=C(C)[C@@H]1CC[C@]2(/C=N/O)CC[C@]3(C)[C@H](CC[C@@H]4[C@@]5(C)CC[C@H](O)C(C)(C)[C@@H]5CC[C@]43C)[C@@H]12`, the “Remaining nitric oxide level (% of LPS-only control)” value in the experiment with J774 [1] stood at 31.3%. Further, the Activity in the experiment on J774 [2] stood at 136.9%; in the experiment with J774 [3], 6.2%; with J774 [5] it was 127%. In the experiment on J774 [6], the inhibition entry was “inactive”. The “Remaining IL-6 level (% of LPS-only)” value in the experiment with J774 [4] is recorded as 98.3%. The IC50 in the experiment on J774 [7] stood at 0.3 µM.

Take `CC1(C)CC[C@]23CC[C@]4(C)[C@H](CC[C@@H]5[C@@]6(C)Cc7c([nH]c8ccc(F)cc78)C(C)(C)[C@@H]6CC[C@]54C)[C@H]2C1OC3`: the “Remaining nitric oxide level (% of LPS-only control)” value in the experiment with J774 [1] worked out at 122.6%. Also, the results for the Activity in the experiment on J774 [2], in the experiment with J774 [3] and with J774 [5] were 108.5%, 83.9% and 91.8%, respectively. Further, the “Remaining IL-6 level (% of LPS-only)” value in the experiment on J774 [4] stood at 99.3%.

For the compound `CCC(=O)OC[C@]12CC[C@]3(C(C)C)C1=C1[C@H](C[C@@H]4[C@@]5(C)CC[C@H](OC(=O)CC)C(C)(C)[C@@H]5CC[C@@]4(C)[C@]1(C)CC2)n1c(=O)n(C)c(=O)n13`, the “Remaining nitric oxide level (% of LPS-only control)” value in the experiment on J774 [1] is reported as 55.7%. The values for the Activity with J774 [2], in the experiment on J774 [3] and in the experiment with J774 [5] were 80.3%, 50.5% and 43%, respectively. Besides, in the experiment with J774 [4], the “Remaining IL-6 level (% of LPS-only)” value amounted to 60%.

On to `C=C(C)[C@@H]1CC[C@]2(CO)CC[C@]3(C)[C@H](CC[C@@H]4[C@@]5(C)CC[C@H](O)C(C)(C)[C@@H]5CC[C@]43C)[C@@H]12` [BETULIN], for which the “Remaining nitric oxide level (% of LPS-only control)” value with J774 [1] stood at 47.9%. The figures for the Activity with J774 [2], with J774 [3] and in the experiment with J774 [5] were 206.5%, 63.4% and 175.1%, respectively. Besides, the “Remaining IL-6 level (% of LPS-only)” value in the experiment with J774 [4] worked out at 133.9%.

On to `C=C(C)[C@@H]1CC[C@]2(C(=O)O)CC[C@]3(C)[C@H](CC[C@@H]4[C@@]5(C)Cc6c([nH]c7ccccc67)C(C)(C)[C@@H]5CC[C@]43C)[C@@H]12`, for which the “Remaining nitric oxide level (% of LPS-only control)” value in the experiment on J774 [1] came to 79.5%. The Activity in the experiment on J774 [2] is listed as 83.4%; in the experiment with J774 [3], 66.6%; with J774 [5] it was 140.9%. The “Remaining IL-6 level (% of LPS-only)” value in the experiment with J774 [4] amounted to 108.9%.

The record behind these values is ChEMBL document CHEMBL3797069, “Betulin Derivatives Effectively Suppress Inflammation in Vitro and in Vivo” (J Nat Prod, 2016).
